Assays:
Type in all cases: functional, cell-based
HT-29 = experiment: Cytotoxicity against human HT-29 cells after 72 hrs by MTT assay; details: HT-29, 72 h
HL-60 = experiment: Cytotoxicity against human HL60 cells after 72 hrs by MTT assay; details: HL-60, 72 h
Outline: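 HL-60 cells were grown in RPMI 1640 with 10% FCS at 37 °C and 5% CO2, seeded at 5 × 10^5/mL and cultured 24 h. Cells were then exposed to compound for 72 h. MTT was added to a final 0.05% for 2 h, and formazan was dissolved in DMSO with 10% SDS and 0.6% acetic acid. A570 was read against A630 background. IC50 was taken from concentration–response curves relative to untreated controls; quadruplicate, four independent experiments.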

[1] = Cytotoxicity against human MCF7/Topo cells after 72 hrs by MTT assay
Outline: (§1)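 Cells were seeded at 5 × 10^4/mL and cultured 24 h, then exposed to compound for 72 h. KB-V1/Vbl cells were grown in DMEM with 10% FCS and MCF-7/Top cells in EMEM with 5% FCS, pyruvate and NaHCO3. MTT was added to a final 0.1% for 2 h. Medium was discarded, and formazan was dissolved in DMSO/SDS/acetic acid. A570 was read against A630 background. IC50 was taken from concentration–response curves versus untreated controls; four independent experiments.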

[2] = Cytotoxicity against human KB-V1/Vbl cells after 72 hrs by MTT assay; outline: as §1
[3] = Cytotoxicity against human 518A2 cells after 72 hrs by MTT assay; details: 518A2, 72 h
Outline: (§2)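 518A2 cells and foreskin fibroblasts were grown in DMEM with 10% FCS, seeded at 5 × 10^4/mL and cultured 24 h. Cells were then exposed to compound for 72 h. MTT was added to a final 0.05% for 2 h. Medium was discarded, and formazan was dissolved in DMSO/10% SDS/0.6% acetic acid. A570 was read against A630 background. IC50 was taken from concentration–response curves versus untreated controls; four independent experiments.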

HFF = experiment: Cytotoxicity against human HFF after 72 hrs by MTT assay; outline: as §2

Compound	IC50 (HT-29)	IC50 (HL-60)	IC50 [1]	IC50 [2]	IC50 [3]	IC50 (HFF)
Cc1occ2c1C(=O)c1c(ccc(O)c1O)C2=O	70 µM	89 µM	> 100 µM	86 µM	84 µM	69 µM
COc1ccc2c(c1O)C(=O)c1c(coc1C)C2=O	31 µM	18 µM	16 µM	51 µM	> 100 µM	31 µM
CC1=CC(=O)C(C(C)C)=CC1=O [THYMOQUINONE]	47 µM	28 µM	27 µM	32 µM	28 µM	33 µM

Reference: ChEMBL document CHEMBL1671775, “Synthesis, anticancer activity, and iron affinity of the Actinoplanes metabolite 7,8-dihydroxy-1-methylnaphtho[2,3-c]furan-4,9-dione” (Bioorg Med Chem, 2011)
